Test results: ChEMBL document CHEMBL2384953, “Design and synthesis of L- and D-phenylalanine derived rhodanines with novel C5-arylidenes as inhibitors of HCV NS5B polymerase” (Bioorg Med Chem, 2013)

Key:
[1] = target: RNA-directed RNA polymerase (Hepacivirus hominis, UniProt O39930, M414T); experiment: Inhibition of HCV NS5B polymerase M414T mutant assessed as inhibition of radioactive UMP incorporation into nascent RNA using […] template-primer after 1hr by liquid scintillation counting analysis
Procedure, shortened: (§1)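 Mutant counterscreen with recombinant NS5BCΔ21 mutants: P495L (probe for TP-I site), M423T (TP-II), M414T (PP-I). Radioactive UMP incorporation into nascent RNA on poly rA/U12 template-primer, run as for wild-type. IC50 from dose-response curves by nonlinear regression; mean ± SD of at least two independent experiments in duplicate.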

[2] = target: RNA-directed RNA polymerase (Hepacivirus hominis, UniProt O39930, M423T); experiment: Inhibition of HCV NS5B polymerase M423T mutant assessed as inhibition of radioactive UMP incorporation into nascent RNA using […] template-primer after 1hr by liquid scintillation counting analysis; procedure, shortened: as §1
[3] = target: RNA-directed RNA polymerase (Hepacivirus hominis, UniProt O39930, P495L); experiment: Inhibition of HCV NS5B polymerase P495L mutant assessed as inhibition of radioactive UMP incorporation into nascent RNA using […] template-primer after 1hr by liquid scintillation counting analysis; procedure, shortened: as §1
[4] = system: Hepatitis C virus; experiment: Inhibition of HCV genotype 1b recombinant NS5B Cdelta21 polymerase assessed as inhibition of radioactive UMP incorporation into nascent RNA using […] template-primer after 1hr by liquid scintillation counting analysis; set-up: species or system Hepatitis C virus subtype 1b
Procedure, shortened: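 Recombinant HCV NS5BCΔ21 (genotype 1b), homopolymeric poly rA/U12 template-primer. Read-out is radioactive UMP incorporated into nascent RNA. Dose-response at 8-10 compound concentrations, in duplicate, two independent experiments. IC50 interpolated from nonlinear regression fits; mean ± SD.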

[5] = system: Hepacivirus hominis; experiment: Selectivity ratio of IC50 for HCV NS5B polymerase M414T mutant to IC50 for wild type HCV NS5B polymerase
Procedure, shortened: (§2)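 Recombinant HCV NS5BCΔ21 (genotype 1b), wild type and the P495L, M423T and M414T mutants, each assayed for incorporation of radioactive UMP into nascent RNA on homopolymeric poly rA/U12 template-primer. IC50s came from nonlinear regression of dose-response curves (8-10 compound concentrations, duplicate, at least two independent experiments, mean ± SD). The ratio is mutant IC50 over wild-type IC50.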

[6] = system: Hepacivirus hominis; experiment: Selectivity ratio of IC50 for HCV NS5B polymerase P495L mutant to IC50 for wild type HCV NS5B polymerase; procedure, shortened: as §2
[7] = system: Hepacivirus hominis; experiment: Selectivity ratio of IC50 for HCV NS5B polymerase M423T mutant to IC50 for wild type HCV NS5B polymerase; procedure, shortened: as §2
[8] = system: Hepatitis C virus; experiment: Antiviral activity against hepatitis C virus infected in human hepatoma cells assessed as inhibition of HCV replication at 100 uM; type: functional, Hepacivirus hominis
[9] = Cytotoxicity against human hepatoma cells; type: cell-based

Sequence of RNA-directed RNA polymerase (Hepacivirus hominis, UniProt O39930, P495L) (O39930 entry or part of it P495L): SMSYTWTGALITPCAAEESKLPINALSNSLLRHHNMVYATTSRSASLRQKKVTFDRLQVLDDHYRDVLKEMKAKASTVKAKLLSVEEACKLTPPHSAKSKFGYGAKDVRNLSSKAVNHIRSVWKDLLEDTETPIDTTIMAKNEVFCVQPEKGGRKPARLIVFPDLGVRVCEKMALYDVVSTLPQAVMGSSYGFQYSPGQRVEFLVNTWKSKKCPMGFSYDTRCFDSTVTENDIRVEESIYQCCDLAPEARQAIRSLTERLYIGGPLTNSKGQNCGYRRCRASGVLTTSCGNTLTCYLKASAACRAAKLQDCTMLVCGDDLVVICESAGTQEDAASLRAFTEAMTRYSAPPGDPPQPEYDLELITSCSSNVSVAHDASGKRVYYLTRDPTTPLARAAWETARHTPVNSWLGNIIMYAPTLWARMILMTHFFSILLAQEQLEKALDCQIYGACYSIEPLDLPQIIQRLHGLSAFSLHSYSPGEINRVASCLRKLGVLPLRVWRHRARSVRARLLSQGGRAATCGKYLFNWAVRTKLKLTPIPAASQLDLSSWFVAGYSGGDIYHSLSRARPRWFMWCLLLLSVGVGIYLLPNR
Sequence of RNA-directed RNA polymerase (Hepacivirus hominis, UniProt O39930, M414T) (O39930 entry or part of it M414T): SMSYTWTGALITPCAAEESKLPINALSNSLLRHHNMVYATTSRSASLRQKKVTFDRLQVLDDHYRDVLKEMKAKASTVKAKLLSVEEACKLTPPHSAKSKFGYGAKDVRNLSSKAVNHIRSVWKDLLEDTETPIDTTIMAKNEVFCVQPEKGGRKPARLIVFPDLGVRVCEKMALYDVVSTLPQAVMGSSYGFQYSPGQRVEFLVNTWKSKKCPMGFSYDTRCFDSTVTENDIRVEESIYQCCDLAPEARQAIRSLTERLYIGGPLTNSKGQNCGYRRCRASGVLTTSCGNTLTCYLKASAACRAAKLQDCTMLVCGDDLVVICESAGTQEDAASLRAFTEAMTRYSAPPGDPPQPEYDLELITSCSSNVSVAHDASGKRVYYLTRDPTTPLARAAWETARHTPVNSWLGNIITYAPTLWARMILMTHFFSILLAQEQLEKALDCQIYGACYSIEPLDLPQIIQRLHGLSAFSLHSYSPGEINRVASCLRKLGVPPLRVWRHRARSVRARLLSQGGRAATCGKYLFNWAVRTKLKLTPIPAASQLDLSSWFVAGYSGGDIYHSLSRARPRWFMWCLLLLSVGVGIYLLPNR
Sequence of RNA-directed RNA polymerase (Hepacivirus hominis, UniProt O39930, M423T) (O39930 entry or part of it M423T): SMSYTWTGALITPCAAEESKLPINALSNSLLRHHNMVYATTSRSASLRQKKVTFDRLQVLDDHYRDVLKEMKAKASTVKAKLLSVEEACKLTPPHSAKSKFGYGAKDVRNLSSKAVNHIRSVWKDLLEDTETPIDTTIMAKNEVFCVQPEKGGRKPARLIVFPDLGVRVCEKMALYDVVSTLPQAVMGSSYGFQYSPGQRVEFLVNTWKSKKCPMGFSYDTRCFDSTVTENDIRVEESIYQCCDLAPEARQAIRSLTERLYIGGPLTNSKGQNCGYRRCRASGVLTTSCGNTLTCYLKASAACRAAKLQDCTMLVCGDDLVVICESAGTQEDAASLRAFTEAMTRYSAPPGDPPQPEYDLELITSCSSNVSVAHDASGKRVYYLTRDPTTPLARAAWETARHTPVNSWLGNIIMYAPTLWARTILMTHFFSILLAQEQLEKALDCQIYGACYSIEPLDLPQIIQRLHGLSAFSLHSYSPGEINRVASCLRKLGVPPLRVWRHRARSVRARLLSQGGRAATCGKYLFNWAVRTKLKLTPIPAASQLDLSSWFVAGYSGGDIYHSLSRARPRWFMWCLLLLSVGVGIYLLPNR

SMILES | IC50 [4] [µM] | also measured
O=C(O)[C@H](Cc1ccccc1)N1C(=O)/C(=C/c2cccc(Oc3ccc(Cl)c(Cl)c3)c2)SC1=S | 2.6 | IC50 [1]: 47.8 µM; IC50 [2]: 3 µM; IC50 [3]: 2.8 µM; Ratio IC50 [5]: 16; Ratio IC50 [6]: < 1.5; Ratio IC50 [7]: < 1.5
O=C(O)[C@H](Cc1ccccc1)N1C(=O)/C(=C/c2ccc(Br)cc2)SC1=S | 11.7 | 
O=C(O)[C@H](Cc1ccccc1)N1C(=O)/C(=C/c2cccc(Oc3cccc(Cl)c3)c2)SC1=S | 4.1 | 
O=C(O)[C@H](Cc1ccccc1)N1C(=O)/C(=C/c2ccccc2Oc2ccccc2)SC1=S | 13.3 | 
O=C(O)[C@H](Cc1ccccc1)N1C(=O)/C(=C/c2cccc(OC/C=C\c3ccccc3)c2)SC1=S | 6.4 | 
O=C(O)[C@H](Cc1ccccc1)N1C(=O)/C(=C/c2ccc(Cl)cc2)SC1=S | 22.3 | 
O=C(O)[C@H](Cc1ccccc1)N1C(=O)/C(=C/c2cccc(-c3ccccc3)c2)SC1=S | 16.6 | 
O=C(O)[C@H](Cc1ccccc1)N1C(=O)/C(=C/c2cccc(Cl)c2)SC1=S | 26.6 | 
O=C(O)[C@@H](Cc1ccccc1)N1C(=O)/C(=C/c2cccc(Oc3ccccc3)c2)SC1=S | 19.3 | 
O=C(O)[C@@H](Cc1ccccc1)N1C(=O)/C(=C/c2cccc(Oc3ccc(F)cc3)c2)SC1=S | 10.3 | 
O=C(O)[C@H](Cc1ccccc1)N1C(=O)/C(=C/c2cccc(Cc3ccccc3)c2)SC1=S | 4.8 | inhibition at 100 µM [8]: 30%; Activity [9]: Non-toxic
O=C(O)[C@H](Cc1ccccc1)N1C(=O)/C(=C/c2cccc(Oc3ccc(F)cc3)c2)SC1=S | 12.5 | 
O=C(O)[C@H](Cc1ccccc1)N1C(=O)/C(=C/c2cccc(Oc3ccc(Cl)cc3)c2)SC1=S | 3.4 | IC50 [1]: 55.7 µM; IC50 [2]: 4.2 µM; IC50 [3]: 3.6 µM; Ratio IC50 [5]: 16; Ratio IC50 [6]: < 1.5; Ratio IC50 [7]: < 1.5
O=C(O)[C@H](Cc1ccccc1)N1C(=O)/C(=C/c2cccc(Oc3cccc(F)c3)c2)SC1=S | 8.2 | 
O=C(O)[C@H](Cc1ccccc1)N1C(=O)/C(=C/c2cccc(Oc3ccccc3)c2)SC1=S | 6.7 | 
O=C(O)[C@@H](Cc1ccccc1)N1C(=O)/C(=C/c2cccc(Oc3ccc(Cl)c(Cl)c3)c2)SC1=S | 5.4 | 
O=C(c1ccccc1)c1cccc(/C=C2\SC(=S)N([C@@H](Cc3ccccc3)C(=O)O)C2=O)c1 | 11.1 | 
N#Cc1cccc(/C=C2\SC(=S)N([C@@H](Cc3ccccc3)C(=O)O)C2=O)c1 | 30.7 | 
COc1ccc(Oc2cccc(/C=C3\SC(=S)N([C@@H](Cc4ccccc4)C(=O)O)C3=O)c2)cc1 | 8.3 | 
O=C(O)[C@H](Cc1ccccc1)N1C(=O)/C(=C/c2cc(F)cc(F)c2)SC1=S | 26 | 
O=C(O)[C@H](Cc1ccccc1)N1C(=O)/C(=C/c2ccc(F)c(F)c2)SC1=S | 16.3 | 
O=C(O)[C@H](Cc1ccccc1)N1C(=O)/C(=C/c2cccc(Br)c2)SC1=S | 7.4 | 
O=C(O)[C@H](Cc1ccccc1)N1C(=O)/C(=C/c2ccc(F)cc2)SC1=S | 27.7 | 
O=C(O)[C@H](Cc1ccccc1)N1C(=O)/C(=C/c2cccc(OCc3ccccc3)c2)SC1=S | 21.8 | 
O=C(O)[C@@H](Cc1ccccc1)N1C(=O)/C(=C/c2cccc(Oc3cccc(Cl)c3)c2)SC1=S | 4.1 | 
O=C(O)[C@H](Cc1ccccc1)N1C(=O)/C(=C/c2ccc(Cl)c(Cl)c2)SC1=S | 19.4 | 
O=C(O)[C@@H](Cc1ccccc1)N1C(=O)/C(=C/c2cccc(Oc3ccc(Cl)cc3)c2)SC1=S | 5.1 | 
O=C(O)[C@H](Cc1ccccc1)N1C(=O)/C(=C/c2ccc(Oc3ccccc3)cc2)SC1=S | 50.7 | 
